Assay results reported in ChEMBL document CHEMBL1127344, “Tridentate ligands containing the SNS donor atom set as a novel backbone for the development of technetium brain-imaging agents” (J Med Chem, 1994).

Tests used:
Rattus norvegicus [1] = species: Rattus norvegicus; assay: Tested for biodistribution of compound at 60 min in rat l intestine; assay type: ADME, organism-based; conditions: in vivo, 1 h
Rattus norvegicus [2] = species: Rattus norvegicus; assay: Tested for biodistribution of compound at 10 min in rat heart; assay type: ADME, organism-based; conditions: in vivo
Summary of the method: (§1)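 Wistar rats under ether anesthesia were dosed through the femoral vein with 0.1 mL of 99mTc complex (3-6 μCi) and dissected 5-60 min pi. Tissue radioactivity was γ-counted against a 1% injected-dose standard and expressed as % dose/organ. Blood and muscle were calculated from sample weight assuming 7% and 43% of body weight.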

Rattus norvegicus [3] = species: Rattus norvegicus; assay: Tested for biodistribution of compound at 10 min in rat intestine; assay type: ADME, organism-based; conditions: in vivo; summary of the method: as §1
Mus musculus [4] = species: Mus musculus; assay: Tested for biodistribution of compound at 5 min in mice heart; assay type: ADME, organism-based; conditions: in vivo
Summary of the method: (§2)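 Male Swiss albino mice, at least five per group, received HPLC-purified 99mTc complex by tail vein. The complex was reconstituted in 50% methanol (0.1 mL, 2-3 μCi). Mice were killed by cardiectomy under light ether at 1-60 min pi. Organs were weighed and γ-counted against a 1% injected-dose standard to give % dose/organ. Blood and muscle were taken as 7% and 43% of body weight.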

Rattus norvegicus [5] = species: Rattus norvegicus; assay: Tested for biodistribution of compound at 30 min in rat blood; assay type: ADME, organism-based; conditions: in vivo, 0.5 h; summary of the method: as §1
Mus musculus [6] = species: Mus musculus; assay: Tested for biodistribution of compound at 5 min in mice intestine; assay type: ADME, organism-based; conditions: in vivo; summary of the method: as §2
Mus musculus [7] = species: Mus musculus; assay: Tested for biodistribution of compound at 30 min in mice kidney; assay type: ADME, organism-based; conditions: in vivo, 0.5 h
Summary of the method: (§3)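 Male Swiss albino mice, at least five per group, received 0.1 mL (2-3 μCi) of HPLC-purified 99mTc complex reconstituted in 50% methanol by tail vein. They were killed by cardiectomy under light ether anesthesia at set times (1-60 min pi). Organs were weighed and γ-counted against a 1% injected-dose standard to give % dose/organ. Blood and muscle were taken as 7% and 43% of body weight.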

Mus musculus [8] = species: Mus musculus; assay: Tested for biodistribution of compound at 10 min in mice liver; assay type: ADME, organism-based; conditions: in vivo; summary of the method: as §3
Mus musculus [9] = species: Mus musculus; assay: Tested for biodistribution of compound at 60 min in mice stomach; assay type: ADME, organism-based; conditions: in vivo, 1 h; summary of the method: as §2
Mus musculus [10] = species: Mus musculus; assay: Tested for biodistribution of compound at 60 min in mice brain; assay type: ADME, organism-based; conditions: in vivo, 1 h; summary of the method: as §2
Mus musculus [11] = species: Mus musculus; assay: Tested for biodistribution of compound at 30 min in mice blood; assay type: ADME, organism-based; conditions: in vivo, 0.5 h; summary of the method: as §3
Rattus norvegicus [12] = species: Rattus norvegicus; assay: Tested for biodistribution of compound at 30 min in rat heart; assay type: ADME, organism-based; conditions: in vivo, 0.5 h; summary of the method: as §1
Mus musculus [13] = species: Mus musculus; assay: Tested for biodistribution of compound at 1 min in mice heart; assay type: ADME, organism-based; conditions: in vivo; summary of the method: as §3
Rattus norvegicus [14] = species: Rattus norvegicus; assay: Tested for biodistribution of compound at 60 min in rat s. intestine; assay type: ADME, organism-based; conditions: in vivo, 1 h
Rattus norvegicus [15] = species: Rattus norvegicus; assay: Tested for biodistribution of compound at 60 min in rat blood; assay type: ADME, organism-based; conditions: in vivo, 1 h
Mus musculus [16] = species: Mus musculus; assay: Tested for biodistribution of compound at 5 min in mice liver; assay type: ADME, organism-based; conditions: in vivo; summary of the method: as §2
Rattus norvegicus [17] = species: Rattus norvegicus; assay: Tested for biodistribution of compound at 5 min in rat l intestine; assay type: ADME, organism-based; conditions: in vivo
Rattus norvegicus [18] = species: Rattus norvegicus; assay: Tested for biodistribution of compound at 60 min in rat lungs; assay type: ADME, organism-based, Lung; conditions: in vivo, 1 h
Rattus norvegicus [19] = species: Rattus norvegicus; assay: Tested for biodistribution of compound at 5 min in rat liver; assay type: ADME, organism-based; conditions: in vivo
Mus musculus [20] = species: Mus musculus; assay: Tested for biodistribution of compound at 60 min in mice intestine; assay type: ADME, organism-based; conditions: in vivo, 1 h; summary of the method: as §2
Mus musculus [21] = species: Mus musculus; assay: Tested for biodistribution of compound at 60 min in mice lungs; assay type: ADME, organism-based, Lung; conditions: in vivo, 1 h; summary of the method: as §2
Mus musculus [22] = species: Mus musculus; assay: Tested for biodistribution of compound at 1 min in mice lungs; assay type: ADME, organism-based, Lung; conditions: in vivo; summary of the method: as §3
Mus musculus [23] = species: Mus musculus; assay: Tested for biodistribution of compound at 30 min in mice liver; assay type: ADME, organism-based; conditions: in vivo, 0.5 h; summary of the method: as §3
Mus musculus [24] = species: Mus musculus; assay: Tested for biodistribution of compound at 5 min in mice blood; assay type: ADME, organism-based; conditions: in vivo; summary of the method: as §2
Mus musculus [25] = species: Mus musculus; assay: Tested for biodistribution of compound at 10 min in mice brain; assay type: ADME, organism-based; conditions: in vivo; summary of the method: as §3
Rattus norvegicus [26] = species: Rattus norvegicus; assay: Tested for biodistribution of compound at 10 min in rat muscle; assay type: ADME, organism-based, Muscle tissue; conditions: in vivo; summary of the method: as §1
Mus musculus [27] = species: Mus musculus; assay: Tested for biodistribution of compound at 5 min in mice brain; assay type: ADME, organism-based; conditions: in vivo; summary of the method: as §2
Rattus norvegicus [28] = species: Rattus norvegicus; assay: Tested for biodistribution of compound at 10 min in rat s. intestine; assay type: ADME, organism-based; conditions: in vivo; summary of the method: as §1
Rattus norvegicus [29] = species: Rattus norvegicus; assay: Tested for biodistribution of compound at 10 min in rat lungs; assay type: ADME, organism-based, Lung; conditions: in vivo; summary of the method: as §1
Mus musculus [30] = species: Mus musculus; assay: Tested for biodistribution of compound at 5 min in mice stomach; assay type: ADME, organism-based; conditions: in vivo; summary of the method: as §2
Mus musculus [31] = species: Mus musculus; assay: Tested for biodistribution of compound at 60 min in mice liver; assay type: ADME, organism-based; conditions: in vivo, 1 h; summary of the method: as §2
Rattus norvegicus [32] = species: Rattus norvegicus; assay: Tested for biodistribution of compound at 5 min in rat heart; assay type: ADME, organism-based; conditions: in vivo
Mus musculus [33] = species: Mus musculus; assay: Tested for biodistribution of compound at 30 min in mice spleen; assay type: ADME, organism-based; conditions: in vivo, 0.5 h; summary of the method: as §3
Mus musculus [34] = species: Mus musculus; assay: Tested for biodistribution of compound at 10 min in mice blood; assay type: ADME, organism-based; conditions: in vivo; summary of the method: as §3
Rattus norvegicus [35] = species: Rattus norvegicus; assay: Tested for biodistribution of compound at 5 min in rat brain; assay type: ADME, organism-based; conditions: in vivo
Mus musculus [36] = species: Mus musculus; assay: Tested for biodistribution of compound at 60 min in mice heart; assay type: ADME, organism-based; conditions: in vivo, 1 h; summary of the method: as §2
Rattus norvegicus [37] = species: Rattus norvegicus; assay: Tested for biodistribution of compound at 10 min in rat liver; assay type: ADME, organism-based; conditions: in vivo; summary of the method: as §1
Mus musculus [38] = species: Mus musculus; assay: Tested for biodistribution of compound at 30 min in mice stomach; assay type: ADME, organism-based; conditions: in vivo, 0.5 h; summary of the method: as §3
Mus musculus [39] = species: Mus musculus; assay: Tested for biodistribution of compound at 10 min in mice muscle; assay type: ADME, organism-based, Muscle tissue; conditions: in vivo; summary of the method: as §3
Mus musculus [40] = species: Mus musculus; assay: Tested for biodistribution of compound at 10 min in mice intestine; assay type: ADME, organism-based; conditions: in vivo; summary of the method: as §3
Rattus norvegicus [41] = species: Rattus norvegicus; assay: Tested for biodistribution of compound at 30 min in rat muscle; assay type: ADME, organism-based, Muscle tissue; conditions: in vivo, 0.5 h
Mus musculus [42] = species: Mus musculus; assay: Tested for biodistribution of compound at 60 min in mice kidney; assay type: ADME, organism-based; conditions: in vivo, 1 h; summary of the method: as §2
Mus musculus [43] = species: Mus musculus; assay: Tested for biodistribution of compound at 30 min in mice heart; assay type: ADME, organism-based; conditions: in vivo, 0.5 h; summary of the method: as §3
Rattus norvegicus [44] = species: Rattus norvegicus; assay: Tested for biodistribution of compound at 10 min in rat blood; assay type: ADME, organism-based; conditions: in vivo; summary of the method: as §1
Mus musculus [45] = species: Mus musculus; assay: Tested for biodistribution of compound at 60 min in mice muscle; assay type: ADME, organism-based, Muscle tissue; conditions: in vivo, 1 h; summary of the method: as §2
Mus musculus [46] = species: Mus musculus; assay: Tested for biodistribution of compound at 10 min in mice spleen; assay type: ADME, organism-based; conditions: in vivo; summary of the method: as §3
Mus musculus [47] = species: Mus musculus; assay: Tested for biodistribution of compound at 30 min in mice urine; assay type: ADME, organism-based; conditions: in vivo, 0.5 h; summary of the method: as §3
Rattus norvegicus [48] = species: Rattus norvegicus; assay: Tested for biodistribution of compound at 30 min in rat spleen; assay type: ADME, organism-based; conditions: in vivo, 0.5 h

Dose/organ (Rattus norvegicus [1]): 1.05% | Dose/organ (Rattus norvegicus [2]): 0.51% | Dose/organ (Rattus norvegicus [3]): 2.7% | Dose/organ (Mus musculus [4]): 0.74% | Dose/organ (Rattus norvegicus [5]): 7.47% | Dose/organ (Mus musculus [6]): 8.31% | Dose/organ (Mus musculus [7]): 2.19% | Dose/organ (Mus musculus [8]): 14.14% | Dose/organ (Mus musculus [9]): 2.34% | Dose/organ (Mus musculus [10]): 1.54% | Dose/organ (Mus musculus [11]): 1.29% | Dose/organ (Rattus norvegicus [12]): 0.17% | Dose/organ (Mus musculus [13]): 3.6% | Dose/organ (Rattus norvegicus [14]): 8.15% | Dose/organ (Rattus norvegicus [15]): 4.8% | Dose/organ (Mus musculus [16]): 10.73% | Dose/organ (Rattus norvegicus [17]): 2.64% | Dose/organ (Rattus norvegicus [18]): 1.14% | Dose/organ (Rattus norvegicus [19]): 19.32% | Dose/organ (Mus musculus [20]): 33.7% | Dose/organ (Mus musculus [21]): 1.79% | Dose/organ (Mus musculus [22]): 27.19% | Dose/organ (Mus musculus [23]): 25.58% | Dose/organ (Mus musculus [24]): 2.02% | Dose/organ (Mus musculus [25]): 2.47% | Dose/organ (Rattus norvegicus [26]): 27.89% | Dose/organ (Mus musculus [27]): 3.01% | Dose/organ (Rattus norvegicus [28]): 6.34% | Dose/organ (Rattus norvegicus [29]): 7.78% | Dose/organ (Mus musculus [30]): 0.96% | Dose/organ (Mus musculus [31]): 35.12% | Dose/organ (Rattus norvegicus [32]): 0.64% | Dose/organ (Mus musculus [33]): 0.38% | Dose/organ (Mus musculus [34]): 1.53% | Dose/organ (Rattus norvegicus [35]): 1.45% | Dose/organ (Mus musculus [36]): 0.12% | Dose/organ (Rattus norvegicus [37]): 24.09% | Dose/organ (Mus musculus [38]): 1.24% | Dose/organ (Mus musculus [39]): 16.49% | Dose/organ (Mus musculus [40]): 9.61% | Dose/organ (Rattus norvegicus [41]): 16.52% | Dose/organ (Mus musculus [42]): 1.59% | Dose/organ (Mus musculus [43]): 0.19% | Dose/organ (Rattus norvegicus [44]): 17.72% | Dose/organ (Mus musculus [45]): 6.86% | Dose/organ (Mus musculus [46]): 0.36% | Dose/organ (Mus musculus [47]): 5.06% | Dose/organ (Rattus norvegicus [48]): 0.3%
Substance: [4-methoxythio)phenolato][N,N-bis(2-mercaptoethyl)-N',N'-diethylethylenediamine] oxotechnetium
